This note sets out measurements from ChEMBL document CHEMBL4400548, “Structure-Based in Silico Screening Identifies a Potent Ebolavirus Inhibitor from a Traditional Chinese Medicine Library” (J Med Chem, 2019).

SMILES strings stand for the structures. Active and inactive are the calls of the source. The calls are words filed in the database; no cut-off is given here.

For assay [1], the system named is Ebola virus - Zaire (1995). The experiment in a line: Binding affinity to recombinant Ebola virus Zaire Mayinga-76 Envelope glycoprotein assessed as change in melting temperature up to 500 uM by SYPRO-dye based thermal shift assay.
A further assay has as its system Ebolavirus. Description: Antiviral activity against HIV-1-derived Ebolavirus pseudoparticle infected in human TZM-bl cells after 48 hrs by beta-gal based reporter assay. The settings on record: Orthoebolavirus. The assay is classed as functional, organism-based. In short, it runs like this: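 TZM-bl cells were plated at 2 × 10^4 per well 24 h ahead and chilled on ice. EBOVpp (1 in 10 dilution) was spinoculated at 2100g for 30 min at 4 °C, then removed with a PBS wash. Compound (100–0.125 μM) was added in DMEM/5% FBS for 48 h at 37 °C. Cells were fixed in 2% PFA, X-gal stained and imaged for infected/total cells. Triplicate runs; sigmoidal fit for IC50.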
A general note: In a reporter assay the amount or activity of a reporter protein is the signal.

With `O=C(/C=C/C1=Cc2ccccc2OC1)c1ccc(O)cc1`, the outcome in assay [1] was inactive. Still for that read-out and setting: for `N#Cc1cc(N)ccc1Sc1cccc(C(F)(F)F)c1` the value was “inactive”; for `Nc1ccc(SSc2ccc(N)cc2)cc1`, “inactive”. The term IC50 denotes the concentration at which inhibition is half-maximal. Low readings indicate higher potency, high ones lower potency. The IC80 is the concentration needed for an effect of 80%. Low readings indicate an effect from little substance, high ones a need for much substance. In the assay on Ebolavirus, `Cc1[nH]nc(-c2ccc(OCCN3CCC(C(N)=O)CC3)cc2O)c1-c1ccc(Cl)cc1` gave an IC50 of 50 nM and an IC80 of 390 nM. The outcome in assay [1] was Active. The corresponding values for `NC(=O)C1CCN(CCOc2ccc(-c3n[nH]cc3-c3ccccc3)c(O)c2)CC1` are 3100 nM, 50000 nM and “Active”. With `O=C(/C=C/c1cc(Br)cc2c1OCOC2)c1cc(F)ccc1O`, in assay [1], the outcome was inactive. Turning to `CN(C)CCOc1ccc(/C(=C(/CCCl)c2ccccc2)c2ccccc2)cc1` [TOREMIFENE], in the assay with Ebolavirus, the IC50 is 90 nM and the IC80 was determined as 3000 nM.

With `COc1ccc(CC(=O)c2c(C)cc(O)cc2O)cc1`, in assay [1], the result was inactive.
